# Measured values published in ChEMBL document CHEMBL2034843, “3α-Hydroxymasticadienonic acid as an antiproliferative agent that impairs mitochondrial functions” (J Nat Prod, 2012).
# Activity calls are given as the source filed them. The rule behind the calls is not given here.
# Tests used:
# Rattus norvegicus [1] = species on record: Rattus norvegicus; experiment: Induction of mitochondrial dysfunction in rat liver mitochondria assessed as cytochrome c release at 100 uM after 15 mins by Western blot analysis; type: functional
# In short: (§1)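 Mitochondria (1 mg protein/mL) held 15 min at 20 °C in standard succinate/rotenone medium with or without Ca2+, then centrifuged 13000g, 10 min, 4 °C. Supernatants concentrated, resolved by SDS-PAGE (15% for cyt c, 10% for AIF) and immunoblotted with mouse anti-cyt c or rabbit anti-AIF.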
# Rattus norvegicus [2] = species on record: Rattus norvegicus; experiment: Induction of mitochondrial dysfunction in rat liver mitochondria assessed as apoptosis inducing factor release at 100 uM after 15 mins by Western blot analysis; type: functional; in short: as §1
# Rattus norvegicus [3] = species on record: Rattus norvegicus; experiment: Induction of mitochondrial dysfunction in rat liver mitochondria assessed as blockage of Ca2+ release at 100 uM by spectrophotometric analysis; type: functional; settings: in the assay text read “Ca2+ accumulation” for “Ca2+ release”
# In short: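 Ca2+ movements in rat liver mitochondria (1 mg protein/mL, 20 °C, succinate/rotenone medium) exposed to 70 μM Ca2+; Ca2+ in mitochondrial pellets measured by atomic absorption spectroscopy, uptake expressed per mg protein.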
# Rattus norvegicus [4] = species on record: Rattus norvegicus; experiment: Induction of mitochondrial dysfunction in rat liver mitochondria assessed as apoptosis inducing factor release at 100 uM after 15 mins by Western blot analysis in presence of Ca2+; type: functional; in short: as §1
# Rattus norvegicus [5] = species on record: Rattus norvegicus; experiment: Induction of mitochondrial bioenergetics dysfunction in rat liver mitochondria assessed as decrease in respiratory control index at 25 uM by using clark electrode; type: functional
# In short: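 Isolated rat liver mitochondria (1 mg protein/mL), 20 °C, sucrose/HEPES pH 7.4 medium with 5 mM succinate plus 1.25 μM rotenone and 1 mM phosphate. O2 uptake followed with a Clark electrode; 300 μM ADP added to start state 3. RCI = V3/V4 (state 3 over state 4 rate). Five experiments.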
# Rattus norvegicus [6] = species on record: Rattus norvegicus; experiment: Induction of mitochondrial dysfunction in Ca2+-stimulated rat liver mitochondria assessed as decrease in mitochondrial redox level at 10 uM after 15 mins by absorption spectrophotometric analysis in presence of cyclosporin A; type: functional
# In short: (§2)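 Mitochondrial protein thiol oxidation assayed per Santos et al. after 15 min incubation of rat liver mitochondria (1 mg protein/mL, 20 °C, succinate/rotenone standard medium). Results as % reduced thiols, mean ± SD, four independent experiments.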
# Rattus norvegicus [7] = species on record: Rattus norvegicus; experiment: Induction of mitochondrial dysfunction in Ca2+-stimulated rat liver mitochondria assessed as decrease in SH mitochondrial redox level at 10 uM after 15 mins by absorption spectrophotometric analysis in presence of dithiothreitol; type: functional; in short: as §2
# Rattus norvegicus [8] = species on record: Rattus norvegicus; experiment: Induction of mitochondrial dysfunction in rat liver mitochondria assessed as increase in colloid-osmotic swelling at 10 to 100 uM by spectrophotometric analysis; type: functional
# In short: (§3)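 Absorbance change at 540 nm of rat liver mitochondrial suspensions (1 mg protein/mL, 20 °C, succinate/rotenone energized, 250 mM sucrose, 10 mM HEPES pH 7.4, 1 mM phosphate); a fall in absorbance taken as swelling. Ca2+ at 50, 70 or 90 μM as specified, or omitted. Runs repeated at least four times.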
# Rattus norvegicus [9] = species on record: Rattus norvegicus; experiment: Induction of mitochondrial dysfunction in rat liver mitochondria assessed as decrease in mitochondrial redox level at 100 uM after 15 mins by absorption spectrophotometric analysis in presence of 50 uM Ca2+; type: functional; set-up: scale not given: the % may be the effect or the level left; in short: as §2
# Rattus norvegicus [10] = species on record: Rattus norvegicus; experiment: Induction of mitochondrial dysfunction in rat liver mitochondria assessed as increase in colloid-osmotic swelling at 10 uM by spectrophotometric analysis in presence of 50 uM Ca2+ and cyclosporin A; type: functional
# In short: (§4)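 Swelling read as the 540 nm absorbance decrease in succinate-energized rat liver mitochondria (1 mg protein/mL, 20 °C, pH 7.4 sucrose/HEPES medium) with 50 μM Ca2+. Added agents where indicated: 1 μM CsA, 5 μM bongkrekic acid, 1 mM ADP, 2 μM ruthenium red, 10 μM NEM, 1 mM DTE. At least five repeats.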
# Rattus norvegicus [11] = species on record: Rattus norvegicus; experiment: Induction of mitochondrial dysfunction in rat liver mitochondria assessed as increase in colloid-osmotic swelling at 10 uM by spectrophotometric analysis in presence of 50 uM Ca2+ and Ca2+ transport inhibitor ruthedium red; type: functional; in short: as §4
# Rattus norvegicus [12] = species on record: Rattus norvegicus; experiment: Induction of mitochondrial dysfunction in rat liver mitochondria assessed as decrease in mitochondrial redox level at 10 uM after 15 mins by absorption spectrophotometric analysis in presence of 50 uM Ca2+; type: functional; set-up: scale not given: the % may be the effect or the level left; in short: as §2
# Rattus norvegicus [13] = species on record: Rattus norvegicus; experiment: Induction of mitochondrial dysfunction in rat liver mitochondria assessed as decrease in membrane potential at 10 uM by spectrophotometric analysis in presence of 50 uM Ca2+; type: functional; settings: TDE = time-dependent effect
# In short: (§5)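 Membrane potential (ΔΨ) derived from TPP+ distribution across the inner membrane, measured with a TPP+-selective electrode. Ca2+ 50 μM where indicated; cyclosporin A 1 μM where indicated.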
# Rattus norvegicus [14] = species on record: Rattus norvegicus; experiment: Induction of mitochondrial dysfunction in rat liver mitochondria assessed as increase in colloid-osmotic swelling at 10 uM by spectrophotometric analysis in presence of 50 uM Ca2+ and N-ethylmaleimide; type: functional; in short: as §4
# Rattus norvegicus [15] = species on record: Rattus norvegicus; experiment: Induction of mitochondrial dysfunction in rat liver mitochondria assessed as decrease in mitochondrial redox level at 10 uM after 15 mins by absorption spectrophotometric analysis; type: functional; set-up: scale not given: the % may be the effect or the level left; in short: as §2
# Rattus norvegicus [16] = species on record: Rattus norvegicus; experiment: Induction of mitochondrial dysfunction in rat liver mitochondria assessed as increase in mitochondrial swelling at < 20 uM by spectrophotometric analysis in presence of 70 uM Ca2+; type: functional; in short: as §3
# Rattus norvegicus [17] = species on record: Rattus norvegicus; experiment: Induction of mitochondrial dysfunction in rat liver mitochondria assessed as cytochrome c release at 10 uM after 15 mins by Western blot analysis in presence of Ca2+; type: functional; in short: as §1
# Rattus norvegicus [18] = species on record: Rattus norvegicus; experiment: Induction of mitochondrial dysfunction in rat liver mitochondria assessed as decrease in mitochondrial redox level at 100 uM after 15 mins by absorption spectrophotometric analysis; type: functional; set-up: scale not given: the % may be the effect or the level left; in short: as §2
# Rattus norvegicus [19] = species on record: Rattus norvegicus; experiment: Induction of mitochondrial dysfunction in rat liver mitochondria assessed as decrease in mitochondrial pyridine nucleotide redox level at 10 uM after 15 mins by fluorometric analysis in presence of Ca2+
# Rattus norvegicus [20] = species on record: Rattus norvegicus; experiment: Induction of mitochondrial dysfunction in rat liver mitochondria assessed as cytochrome c release at 100 uM after 15 mins by Western blot analysis in presence of Ca2+; type: functional; in short: as §1
# A-431 = experiment: Cytotoxicity against human A431cells after 72 hrs by trypan blue assay; type: functional, cell-based; settings: A-431, 72 h
# In short: (§6)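 Cells seeded at 4 × 10^4 per well, grown 24 h, then given fresh medium with a range of concentrations and kept a further 72 h at 37 °C in 5% CO2. Viability was read by trypan blue count. IC50 is the concentration giving 50% fewer cells than control cultures, as mean ± SD of at least four experiments. HeLa were grown in F-12 with 10% heat-inactivated FCS; A-431 and HepG2 in DMEM with 10% FBS.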
# Rattus norvegicus [21] = species on record: Rattus norvegicus; experiment: Induction of mitochondrial dysfunction in Ca2+-stimulated rat liver mitochondria assessed as decrease in mitochondrial redox level at 10 uM after 15 mins by absorption spectrophotometric analysis in presence of ADP; type: functional; in short: as §2
# HepG2 = experiment: Cytotoxicity against human HepG2 cells after 72 hrs by trypan blue assay; type: functional, cell-based; settings: HepG2, 72 h; in short: as §6
# HeLa = experiment: Cytotoxicity against human HeLa cells after 72 hrs by trypan blue assay; type: functional, cell-based; in short: as §6
# Rattus norvegicus [22] = species on record: Rattus norvegicus; experiment: Induction of mitochondrial dysfunction in rat liver mitochondria assessed as decrease in membrane potential at 5 uM by spectrophotometric analysis in presence of 50 uM Ca2+; type: functional; settings: TDE = time-dependent effect; in short: as §5
# Rattus norvegicus [23] = species on record: Rattus norvegicus; experiment: Hepatoprotective activity in rat liver mitochondria assessed as inhibition of Ca2+-induced mitochondrial swelling at 100 uM by spectrophotometric analysis; type: functional; in short: as §3
compound,measurement,setting,value
C/C(=C/CC[C@H](C)[C@@H]1CC[C@]2(C)C3=CC[C@H]4C(C)(C)[C@H](O)CC[C@]4(C)[C@H]3CC[C@@]12C)C(=O)O,Activity,Rattus norvegicus [1],inactive
same,Activity,Rattus norvegicus [2],inactive
same,Activity,Rattus norvegicus [3],Active
same,Activity,Rattus norvegicus [4],inactive
same,Activity,Rattus norvegicus [5],Active
same,Activity,Rattus norvegicus [6],inactive
same,Activity,Rattus norvegicus [7],inactive
same,Activity,Rattus norvegicus [8],inactive
same,Activity,Rattus norvegicus [9],25%
same,Activity,Rattus norvegicus [10],inactive
same,Activity,Rattus norvegicus [11],inactive
same,Activity,Rattus norvegicus [12],50%
same,Activity,Rattus norvegicus [13],tde
same,Activity,Rattus norvegicus [14],inactive
same,Activity,Rattus norvegicus [15],20%
same,Activity,Rattus norvegicus [16],Active
same,Activity,Rattus norvegicus [17],Active
same,Activity,Rattus norvegicus [18],25%
same,Activity,Rattus norvegicus [19],Active
same,Activity,Rattus norvegicus [20],inactive
same,IC50,A-431,40 µM
same,Activity,Rattus norvegicus [21],Active
same,IC50,HepG2,20.1 µM
same,IC50,HeLa,28.9 µM
same,Activity,Rattus norvegicus [22],tde
same,inhibition,Rattus norvegicus [23],Active
